Compound activity: PubChem, Johns Hopkins Ion Channel Center
Only some compounds are listed: those with a hit (about 3.8% of all), similar ones and a draw of the others.
Kir21 block – inhibitors of mouse Kir2.1 inward-rectifier potassium channel. HEK293-Kir2.1, FluxOR thallium flux fluorescence; active compounds read low. AID 1672. P35561. B-score at 10 µM. actives 0.85% (n = 310,000);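 active means fluorescence ratio B-score at or below minus 3 SD of library scores, with starting-brightness B-score within 2 SD, cut at about -4.2 in these data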;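 further: channel flux triggered by added potassium and thallium sulfate stimulus; B-score of peak minus minimum fluorescence over baseline after thallium stimulus; more negative B-score means stronger Kir2.1 block with less thallium influx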
hERG protect – compounds protecting human hERG from proarrhythmic drug block; actives 0.51% (n = 310,000); activation (rescue from dofetilide block), less the hit threshold, % at 10 µM; CHO-hERG, FluxOR thallium flux, dofetilide IC70 present; AID 1511;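 active means activation above the mean of controls blocked by dofetilide plus 5 SD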;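 further: thallium influx through hERG after potassium depolarization seen as dye fluorescence rise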
KCNQ1 pot – potentiators or activators of human KCNQ1 potassium channel; P51787; CHO-K1 KCNQ1, thallium flux FluxOR fluorescence; active compounds read high; B-score at 10 µM; actives 0.35% (n = 310,000); AID 2648;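 active means fluorescence ratio B-score, a plate-corrected score, at least three library SD, with initial intensity B-score within 5 SD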
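System: Stable KCNQ1 CHO-K1 line | Incubation: 90 min dye loading and 20 min compound exposure, both at room temperature | Measure: Ratio B score | Medium: Assay buffer for compound exposure, DMSO matched across wells | Compound dosing: Single-concentration screen | Probe or stimulus: K+/Tl+ depolarizing stimulus | Measured by: Kinetic FluxOR fluorescence, 10 s baseline plus 110 s post-stimulus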
KCNK3 inh – human KCNK3 channel inhibition, primary screen. O14649. CHO-KCNK3 thallium flux, FluxOR fluorescence; active compounds read low. B-score at 10 µM. actives 0.84% (n = 340,000);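 active means B-score under library mean minus 4 SD, starting fluorescence ratio at most library mean plus 5 SD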;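 further: more negative B-score means stronger inhibition of thallium flux through KCNK3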
KCNQ1 block – blocks the human KCNQ1 potassium channel. P51787. CHO-K1 KCNQ1, FluxOR thallium flux fluorescence; active compounds read high. B-score at 10 µM. actives 1.3% (n = 310,000). AID 2642;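 active means compounds whose thallium flux B-score, printed positive for inhibition, exceeds three library SD while starting fluorescence stays within three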;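 further: channel opened by potassium depolarization with thallium stimulus after 20 min compound exposure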
KCNK9 inh – blocks the human KCNK9 two-pore domain potassium channel; actives 1.2% (n = 310,000); B-score at 10 µM; Q9NPC2; HEK293 KCNK9, FluxOR thallium flux fluorescence; active compounds read low;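 active means ratio B-score over 3 SD below the library mean, with starting fluorescence within 5 SD of its mean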;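 further: negative B-score means less thallium flux so channel inhibition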
* marks the source's active call; other numbers are inactive results; i = inactive; · = no result shown.

SMILES | Kir21 block | hERG protect | KCNQ1 pot | KCNK3 inh | KCNQ1 block | KCNK9 inh
O=C(Nc1ccc(F)cc1)NC1CCN(Cc2ccccc2)CC1 | -5.2* | -11 | i | i | i | i
CN1CC(=O)N(CC(=O)Nc2ccc(Cl)c(C(F)(F)F)c2)C1=O | 0.25 | 4.6* | i | i | i | i
CC(=O)c1c(C)nc2ccc(Br)cc2c1-c1ccccc1 | -3.3 | -14 | i | i | i | i
CC(C)(C)NCC(=O)N/N=C/c1ccc(OCc2ccccc2)cc1 | -4.3* | -20 | i | i | i | i
Cc1cc(=O)oc2cc(OC(=O)c3ccco3)ccc12 | -12* | -5 | i | i | i | i
O=S(=O)(Cc1ccccc1)NCC1CCCO1 (stereo not drawn) | -1.5 | 4.7* | i | i | i | i
CCOc1cc(/C=N/NC(=O)CN2CCCCC2)ccc1OCc1cccc(Cl)c1 | -4.7* | -39 | i | i | i | i
O=C(C[n+]1ccc(-c2cc(C(=O)Nc3cccc(C(F)(F)F)c3)c3ccccc3n2)cc1)c1cccc([N+](=O)[O-])c1 | -1.3 | -20 | i | i | 7* | i
O=C(NN1C(=O)/C(=C/c2cccnc2)SC1=S)C(c1ccccc1)c1ccccc1 | -0.09 | -17 | i | i | 6* | i
CCOc1ccc(/C=C/[N+](=O)[O-])c2ccccc12 | -8.3* | -6 | i | i | i | i
Cc1ccc(CNCC(O)(c2ccccc2)c2ccc(F)cc2)cc1 (stereo not drawn) | -8.9* | -14 | i | i | i | i
c1ccc2c(OCCCCN3CCOCC3)cccc2c1 | -0.16 | -3 | i | i | i | i
O=c1c(O)c(-c2cccs2)oc2ccc(Cl)cc12 | -7.4 | 35* | 72* | i | i | i
Cc1cc(C)n(CCC(=O)N/N=C/c2ccc(Br)c([N+](=O)[O-])c2)n1 | -0.02 | -17 | i | i | 6* | i
CNC(=O)CSCc1cnn(-c2ccccc2)c1-n1cccc1 | -0.6 | -5 | i | i | i | i
COc1ccc(C(=O)NNC(=S)NC(=O)c2cc(-c3ccccc3)nc3ccccc23)cc1 | 0.37 | -9 | 9* | i | i | i
O=C(Nc1cc(C(F)(F)F)ccc1Cl)C(NCc1ccccc1)c1ccccc1 (stereo not drawn) | -0.39 | -21 | i | i | 11* | -7.1*
CC(=O)Nc1ccc2c(c1)Cc1ccc(Cl)cc1-2 | · | · | · | i | · | ·
Cc1onc(-c2ccccc2Cl)c1C(O)c1ccc(F)cc1 (stereo not drawn) | -3.4 | -10 | i | i | i | i
CC1=Nc2ccccc2N=C(NC(=O)c2ccccc2)C1c1ccc(Cl)cc1 (stereo not drawn) | 0.41 | -3 | i | i | 12* | i
O=C(Cc1ccccc1)NCC(=O)OC(c1ccccc1)c1ccccc1 | -5.4* | -14 | i | i | i | i
O=C(O)CN1C(=O)/C(=C\c2cc(Br)ccc2OCc2ccc(Cl)cc2)SC1=S | 0.28 | -1 | i | i | i | i
CC(=O)c1ccc(-n2nncc2-c2ccc([N+](=O)[O-])cc2)cc1 | -0.54 | 5.5* | i | i | i | i
C[C@H](CO)N1C[C@H](C)[C@@H](CN(C)S(=O)(=O)c2ccc(F)cc2)Oc2c(NC(=O)CCC(F)(F)F)cccc2C1=O | · | · | · | i | · | ·
O=c1c2ccccc2ncn1-c1ccc(Br)cc1[N+](=O)[O-] | -0.03 | -6 | i | i | i | i
SMILES | Kir21 block | hERG protect | KCNQ1 pot | KCNK3 inh | KCNQ1 block | KCNK9 inh
C=CCc1cccc2cc(C(=O)Nc3ccc(S(=O)(=O)Nc4nnc(CC)s4)cc3)c(=O)oc12 | -0.48 | -11 | i | i | i | i
Cc1cc(C)c2sc(NNC(=O)c3ccc(S(=O)(=O)N4CCc5ccccc5C4)cc3)nc2c1 | 0.14 | -6 | i | i | 7* | i
CCOc1ccc(C(c2c(NC(=O)c3ccco3)sc(C)c2C)N2CCOCC2)cc1 (stereo not drawn) | · | · | · | -11* | · | ·
Cc1cc(C)cc(NS(=O)(=O)c2c(C)[nH]c(=O)[nH]c2=O)c1 | -1.2 | -3 | i | i | i | i
O=C(O)CCNC(=O)c1ccc(Br)o1 | 0.29 | 4 | i | i | i | i
CCC(=O)Nc1cc2c3c(c1)CCC(=O)N3CCC2 | -1.2 | -7 | i | i | i | i
CCOC(=O)C1=C(C)OC(N)=C(C#N)C1c1c(C)nn(-c2ccc(C)cc2)c1Cl (stereo not drawn) | -1.5 | -20 | i | · | i | -9.8*
C=CCN(CC=C)C(=S)NC(=O)c1ccc([N+](=O)[O-])cc1 | -0.1 | 42* | 10* | i | i | i
COC(=O)C1=C(C)NC(C)=C(C(=O)O[C@@H]2CCCN(Cc3ccccc3)C2)[C@@H]1c1cccc([N+](=O)[O-])c1 | 0.63 | -15 | i | i | 7* | i
O=C(NCCN1CCN(Cc2ccccc2)CC1)Nc1cc(Cl)cc(Cl)c1 | -0.7 | -24 | i | i | 6* | i
O=S(=O)(NCCN1CCCC1)c1ccc(Br)cc1 | 0.23 | -17 | i | i | i | i
COc1cccc(NC(=O)CN(C)C(=O)c2ccc3c(c2)C(=O)N(CCC(C)C)C3=O)c1 | · | · | · | i | · | ·
CCCN(c1ccccc1F)S(=O)(=O)c1cc(-c2cc(C)no2)ccc1OC | -1.2 | -16 | i | i | i | -7.8*
COc1cc(-c2nc3ccccn3c2/N=C/c2cc(OC)c(OC)c(OC)c2)ccc1O | -0.03 | -7 | i | i | i | i
CSc1nnnn1-c1ccc(C)c(Cl)c1 | -1 | -5 | i | i | i | i
COc1cccc(C(=O)N2CCN(Cc3ccccc3Br)CC2)c1 | -0.08 | -7 | i | i | i | i
COc1ccc(C)cc1NC(C)C(=O)NC(=O)NC1CCCCC1 (stereo not drawn) | · | · | · | i | · | ·
CCc1nnc(NC(=O)CCC(=O)N2CCN(C3CCCCC3)CC2)s1 | -0.13 | 4 | 13* | i | i | i
COc1cc2c(cc1OC)CN(C(=O)c1sccc1C)CC2 | -1.6 | 8.7* | i | i | i | i
c1cncc(CSc2nnc(-c3cccnc3)n2Cc2ccco2)c1 | -1.6 | -11 | i | · | i | i
Nc1cc(=O)[nH]c(SCC(=O)N2CCC(Cc3ccccc3)CC2)n1 | · | · | · | i | · | ·
CCCCNCCOCCOc1ccc(Cl)cc1Br | -6.1* | -10 | i | i | i | i
Cc1sc(-c2ccccn2)nc1OC(=O)c1ccc(Cl)cc1 | 1.2 | -8 | i | i | i | i
